Calls of active or inactive are those of the source. No cut-off for these calls is given here.
Legend:
[1] = species: Cavia porcellus; test: (§1) Increase in heart rate with maximal inotropic response in isolated perfused guinea pig heart; type: functional; parameters: unit not given beside the values
Procedure, shortened: (§2)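 Langendorff-perfused isolated guinea pig heart. Compounds were given as a bolus injected into the perfusion stream, with impromidine as reference. Net increases in LV dp/dtmax, heart rate and coronary flow were expressed against impromidine = 100% in a control group (n = 6 each). Relative potency was taken from molar ED50 ratios versus impromidine = 100%.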

[2] = species: Cavia porcellus; test: Relative potency with impromidine (100%) in isolated perfused guinea pig heart; type: functional; procedure, shortened: as §2
[3] = target: Histamine H2 receptor (Cavia porcellus) (UniProt P47747); test: Potency at H2 receptor compared to histamine from mean pD2 value in right atrium of guinea pig; type: functional, tissue-based; details: Cardiac atrium
Procedure, shortened: (§3)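 Spontaneously beating isolated guinea pig right atrium with a positive chronotropic read-out. Cumulative concentration-response curves were run against histamine dihydrochloride as the standard. Incubation after each concentration was usually 25 min, adjusted until equilibrium. H2 selectivity was checked with cimetidine (10 µM and 1 µM) and metoprolol (1 µM). Potency relative to histamine = 1 was calculated from mean pD2 values.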

[4] = target: Histamine H2 receptor (Cavia porcellus) (UniProt P47747); test: Agonist activity at H2 receptor relative to histamine on electrically stimulated papillary muscle of guinea pig; type: functional, tissue-based
Procedure, shortened: (§4)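 Isolated right-ventricular papillary muscle from guinea pig, electrically paced at 1 Hz with 1 ms pulses, in Krebs-Henseleit solution gassed with O2/CO2 95:5 at 32.5 °C. Compounds were tested as hydrohalide salts. Cumulative concentration-response curves of contractile force were run against histamine as the standard agonist. […] relative potency were taken from pD2, with histamine maximum = 1.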

[5] = target: Histamine H2 receptor (Cavia porcellus) (UniProt P47747); test: H2 receptor agonist activity relative to histamine on isolated right atrium of guinea pig; type: functional, tissue-based; details: Cardiac atrium; procedure, shortened: as §3
[6] = target: Histamine H2 receptor (Cavia porcellus) (UniProt P47747); test: Intrinsic activity at H2 receptor in electrically stimulated guinea pig papillary muscle; type: functional, tissue-based; procedure, shortened: as §4
[7] = species: Cavia porcellus; test: Chronotropic effect assessed from maximal increase in delta LV (dp/dtmax) in isolated perfused guinea pig heart; type: functional; details: in the assay text read “Inotropic effect” for “Chronotropic effect”; procedure, shortened: as §2
[8] = target: Histamine H2 receptor (Cavia porcellus) (UniProt P47747); test: H2 receptor agonistic activity in isolated right atrium of guinea pig compared to histamine; type: functional, tissue-based; details: Cardiac atrium; procedure, shortened: as §3
[9] = species: Cavia porcellus; test: Increase in coronary flow with maximal inotropic response in isolated perfused guinea pig heart; type: functional; parameters: unit not given beside the values; procedure, shortened: as §2
[10] = target: T1, Histamine H1 receptor (Cavia porcellus, UniProt P31389); test: Antagonist activity at histamine H1 receptor against histamine in isolated ileum of guinea pig.; type: functional, tissue-based; details: read-out: pA2 (converted)
Procedure, shortened: (§5)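 Isolated guinea pig ileum contracted by histamine, with histamine dihydrochloride as the standard agonist in cumulative dose-response curves. pA2 was derived. For compounds that depressed the histamine maximum at 10 µM, -log KB was taken at 3 µM antagonist from log(DR-1) = log[ant.] - log KB.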

[11] = target: Histamine H2 receptor (Cavia porcellus) (UniProt P47747); test: Compound was tested for histamine H2 receptor agonistic activity of compound relative to histamine on isolated right atrium of guinea pig;NA means inactive as agonist at </=10 uM.; type: functional, tissue-based; details: Cardiac atrium; procedure, shortened: as §3
[12] = target: Histamine H2 receptor (Cavia porcellus) (UniProt P47747); test: Histamine H2 receptor agonism relative to histamine on isolated guinea pig right atrium; type: functional, tissue-based; details: Cardiac atrium; procedure, shortened: as §3
[13] = target: Histamine H2 receptor (Cavia porcellus) (UniProt P47747); test: Potency relative to histamine calculated from mean pD2 value in guinea pig right atrium.; type: functional, tissue-based; details: Cardiac atrium; procedure, shortened: as §3
[14] = target: Histamine H2 receptor (Cavia porcellus) (UniProt P47747); test: Histamine H2 receptor agonistic activity (as a measure of agonism) at the isolated right atrium of guinea pig, activity relative to histamine.; type: functional, tissue-based; details: Cardiac atrium; procedure, shortened: as §3
[15] = target: T1, Histamine H1 receptor; test: Antagonist activity at histamine H1 receptor against histamine in isolated ileum of guinea pig; type: functional, tissue-based; details: read-out: pA2 (converted); procedure, shortened: as §5
[16] = target: Histamine H2 receptor (Cavia porcellus) (UniProt P47747); test: Intrinsic activity (as a measure of agonism) on electrically stimulated papillary muscle of guinea pig; type: functional, tissue-based; details: Muscle tissue; procedure, shortened: as §4
[17] = species: Cavia porcellus; test: as §1; type: functional; procedure, shortened: as §2
[18] = target: Histamine H2 receptor (Cavia porcellus) (UniProt P47747); test: Agonistic activity relative to histamine on electrically stimulated papillary muscle of guinea pig; type: functional, tissue-based; details: Muscle tissue; procedure, shortened: as §4

T1 sequence (P31389 whole entry): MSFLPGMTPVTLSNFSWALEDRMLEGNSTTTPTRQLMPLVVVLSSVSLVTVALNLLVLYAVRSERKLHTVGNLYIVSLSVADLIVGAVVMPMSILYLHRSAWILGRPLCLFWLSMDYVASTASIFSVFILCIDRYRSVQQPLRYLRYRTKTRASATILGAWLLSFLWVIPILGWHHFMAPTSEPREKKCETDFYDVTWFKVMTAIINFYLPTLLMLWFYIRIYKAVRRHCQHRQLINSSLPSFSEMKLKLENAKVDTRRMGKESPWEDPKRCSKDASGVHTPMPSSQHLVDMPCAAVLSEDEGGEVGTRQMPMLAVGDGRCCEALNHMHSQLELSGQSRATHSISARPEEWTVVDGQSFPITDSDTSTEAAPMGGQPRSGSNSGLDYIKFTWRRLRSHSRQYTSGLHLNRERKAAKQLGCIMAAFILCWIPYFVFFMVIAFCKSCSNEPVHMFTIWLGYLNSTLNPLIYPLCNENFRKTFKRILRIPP
Chain of Histamine H2 receptor (Cavia porcellus) (P47747 whole entry, the tested form may be a part): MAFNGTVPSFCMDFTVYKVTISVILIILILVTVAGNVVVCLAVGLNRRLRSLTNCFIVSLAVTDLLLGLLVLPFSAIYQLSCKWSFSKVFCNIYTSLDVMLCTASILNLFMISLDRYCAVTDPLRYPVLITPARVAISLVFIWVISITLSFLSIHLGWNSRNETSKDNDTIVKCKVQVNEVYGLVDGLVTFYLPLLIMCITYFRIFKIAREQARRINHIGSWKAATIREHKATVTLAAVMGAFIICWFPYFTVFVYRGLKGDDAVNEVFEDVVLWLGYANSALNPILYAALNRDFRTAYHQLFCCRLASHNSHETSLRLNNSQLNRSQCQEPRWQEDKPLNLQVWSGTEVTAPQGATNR

Structure (SMILES)	Relative potency [3]	pD2 [4]	pD2 [5]	Intrinsic activity [6]	Intrinsic activity [8]	Kb [10] [nM]	pD2 [12]	Relative potency [13]	Intrinsic activity [14]	Relative potency [2]	Delta LV [7]	Delta coronary flow [9]	other results
N=C(N)NCCC(c1ccc(F)cc1)c1ccccn1 (configuration not stated)						229							Intrinsic activity [11]: inactive
N=C(NCCCc1c[nH]cn1)NCCC(c1ccncc1)c1ccc(F)cc1 (configuration not stated)	42.7	7.28	7.63	0.9	1	37.2							
N=C(NCCCc1c[nH]cn1)NCCC(c1ccccc1)c1ccc(Cl)cc1 (configuration not stated)	13.2	5.83	7.12	0.8	1	97.7							

The next lines start with results.

Relative potency [3]	pD2 [4]	pD2 [5]	Intrinsic activity [6]	Intrinsic activity [8]	Kb [10] [nM]	pD2 [12]	Relative potency [13]	Intrinsic activity [14]	Structure (SMILES)	Relative potency [2]	Delta LV [7]	Delta coronary flow [9]	other results
132	7.9	8.12	0.8	1					N=C(NCCCc1c[nH]cn1)NCCC(c1ccc(F)c(F)c1)c1ccccn1 (configuration not stated)	240	123	108	Delta heart rate [1]: 85
						6.63	4.3	1	N/C(=N\CCC(c1ccc(O)cc1)c1ccccn1)NCCCc1c[nH]cn1 (configuration not stated)				Kb [15]: 661 nM
					97.7	7.39	24.5	1	N=C(NCCCc1c[nH]cn1)NCCC(c1ccccc1)c1ccccn1 (configuration not stated)	63	76	121	Intrinsic activity [16]: 0.7; Delta heart rate [17]: 70; pD2 [18]: 7.37

From ChEMBL document CHEMBL1124639, “Synthesis and in vitro pharmacology of arpromidine and related phenyl(pyridylalkyl)guanidines, a potential new class of positive inotropic drugs” (J Med Chem, 1989)
